Assays:
[1] = biological target: T1, ATP-binding cassette sub-family C member 2 (Homo sapiens, UniProt Q92887); test: Induction of MRP2-mediated E2-17betaG transport in human MRP2 expressing HEK293 cells at 4 uM during 5 mins; type: ADME, cell-based; settings: hek293, 5 min
Procedure, shortened: (§1)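 Inside-out membrane vesicles from HEK293 cells transduced with MRP2 baculovirus (sodium butyrate 5 mM added at 24 h, harvested day 3). 7.5 μg vesicles in TS buffer (pH 7.4) with 4 mM ATP, 10 mM MgCl2, 20 μM [3H]E2-17βG, 5 min at 37°C. Rapid filtration and scintillation counting; AMP values subtracted. Nominal 10 and 100 μM antagonist, actual levels measured by LC-MS/MS. Untreated set at 100%. Three independent experiments.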

[2] = biological target: T2, ATP-binding cassette sub-family C member 4 (Homo sapiens, UniProt O15439); test: Inhibition of MRP4-mediated E2-17betaG transport in human MRP4 expressing HEK293 cells in presence of 0.1 to 1 uM E2-17betaG
T2 sequence (O15439 whole entry): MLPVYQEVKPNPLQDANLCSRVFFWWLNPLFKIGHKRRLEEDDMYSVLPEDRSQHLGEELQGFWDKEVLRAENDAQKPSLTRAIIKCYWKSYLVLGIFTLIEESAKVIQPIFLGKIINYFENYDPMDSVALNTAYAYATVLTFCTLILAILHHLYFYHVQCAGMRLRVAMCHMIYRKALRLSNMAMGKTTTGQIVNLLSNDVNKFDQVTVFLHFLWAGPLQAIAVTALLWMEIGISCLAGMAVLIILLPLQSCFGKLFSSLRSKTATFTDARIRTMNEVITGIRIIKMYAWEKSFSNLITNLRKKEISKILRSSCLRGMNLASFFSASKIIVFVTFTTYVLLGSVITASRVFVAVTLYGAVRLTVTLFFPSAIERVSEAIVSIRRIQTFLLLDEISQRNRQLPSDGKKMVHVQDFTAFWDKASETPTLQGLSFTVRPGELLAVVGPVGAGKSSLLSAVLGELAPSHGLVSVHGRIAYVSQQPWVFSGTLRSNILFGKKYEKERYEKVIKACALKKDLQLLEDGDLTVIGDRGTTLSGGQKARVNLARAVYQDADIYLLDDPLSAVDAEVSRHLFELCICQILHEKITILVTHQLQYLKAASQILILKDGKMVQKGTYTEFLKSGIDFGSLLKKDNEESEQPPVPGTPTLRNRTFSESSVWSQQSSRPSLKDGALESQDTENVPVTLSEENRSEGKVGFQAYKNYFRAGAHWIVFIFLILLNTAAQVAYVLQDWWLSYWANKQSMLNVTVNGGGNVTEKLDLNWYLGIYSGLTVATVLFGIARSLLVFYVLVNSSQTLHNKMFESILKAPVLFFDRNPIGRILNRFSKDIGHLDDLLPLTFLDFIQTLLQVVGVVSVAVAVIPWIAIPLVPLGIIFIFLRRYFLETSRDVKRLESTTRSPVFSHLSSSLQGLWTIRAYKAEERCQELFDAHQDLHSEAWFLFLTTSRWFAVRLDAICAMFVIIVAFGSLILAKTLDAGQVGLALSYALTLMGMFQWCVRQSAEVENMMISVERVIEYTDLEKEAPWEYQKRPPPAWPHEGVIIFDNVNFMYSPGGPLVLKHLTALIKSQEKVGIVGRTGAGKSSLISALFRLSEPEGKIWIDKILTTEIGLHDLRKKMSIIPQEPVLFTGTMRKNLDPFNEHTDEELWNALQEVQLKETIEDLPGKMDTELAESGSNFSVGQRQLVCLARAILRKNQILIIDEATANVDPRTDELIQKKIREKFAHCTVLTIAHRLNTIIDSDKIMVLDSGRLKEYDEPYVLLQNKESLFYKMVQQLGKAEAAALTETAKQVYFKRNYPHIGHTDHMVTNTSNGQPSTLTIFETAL

[3] = biological target: ATP-binding cassette sub-family C member 3 (Homo sapiens, UniProt O15438); test: Inhibition of MRP3-mediated E2-17betaG transport in human MRP3 expressing HEK293 cells in presence of 15 uM E2-17betaG; type: ADME, cell-based
Sequence of ATP-binding cassette sub-family C member 3 (O15438 whole entry): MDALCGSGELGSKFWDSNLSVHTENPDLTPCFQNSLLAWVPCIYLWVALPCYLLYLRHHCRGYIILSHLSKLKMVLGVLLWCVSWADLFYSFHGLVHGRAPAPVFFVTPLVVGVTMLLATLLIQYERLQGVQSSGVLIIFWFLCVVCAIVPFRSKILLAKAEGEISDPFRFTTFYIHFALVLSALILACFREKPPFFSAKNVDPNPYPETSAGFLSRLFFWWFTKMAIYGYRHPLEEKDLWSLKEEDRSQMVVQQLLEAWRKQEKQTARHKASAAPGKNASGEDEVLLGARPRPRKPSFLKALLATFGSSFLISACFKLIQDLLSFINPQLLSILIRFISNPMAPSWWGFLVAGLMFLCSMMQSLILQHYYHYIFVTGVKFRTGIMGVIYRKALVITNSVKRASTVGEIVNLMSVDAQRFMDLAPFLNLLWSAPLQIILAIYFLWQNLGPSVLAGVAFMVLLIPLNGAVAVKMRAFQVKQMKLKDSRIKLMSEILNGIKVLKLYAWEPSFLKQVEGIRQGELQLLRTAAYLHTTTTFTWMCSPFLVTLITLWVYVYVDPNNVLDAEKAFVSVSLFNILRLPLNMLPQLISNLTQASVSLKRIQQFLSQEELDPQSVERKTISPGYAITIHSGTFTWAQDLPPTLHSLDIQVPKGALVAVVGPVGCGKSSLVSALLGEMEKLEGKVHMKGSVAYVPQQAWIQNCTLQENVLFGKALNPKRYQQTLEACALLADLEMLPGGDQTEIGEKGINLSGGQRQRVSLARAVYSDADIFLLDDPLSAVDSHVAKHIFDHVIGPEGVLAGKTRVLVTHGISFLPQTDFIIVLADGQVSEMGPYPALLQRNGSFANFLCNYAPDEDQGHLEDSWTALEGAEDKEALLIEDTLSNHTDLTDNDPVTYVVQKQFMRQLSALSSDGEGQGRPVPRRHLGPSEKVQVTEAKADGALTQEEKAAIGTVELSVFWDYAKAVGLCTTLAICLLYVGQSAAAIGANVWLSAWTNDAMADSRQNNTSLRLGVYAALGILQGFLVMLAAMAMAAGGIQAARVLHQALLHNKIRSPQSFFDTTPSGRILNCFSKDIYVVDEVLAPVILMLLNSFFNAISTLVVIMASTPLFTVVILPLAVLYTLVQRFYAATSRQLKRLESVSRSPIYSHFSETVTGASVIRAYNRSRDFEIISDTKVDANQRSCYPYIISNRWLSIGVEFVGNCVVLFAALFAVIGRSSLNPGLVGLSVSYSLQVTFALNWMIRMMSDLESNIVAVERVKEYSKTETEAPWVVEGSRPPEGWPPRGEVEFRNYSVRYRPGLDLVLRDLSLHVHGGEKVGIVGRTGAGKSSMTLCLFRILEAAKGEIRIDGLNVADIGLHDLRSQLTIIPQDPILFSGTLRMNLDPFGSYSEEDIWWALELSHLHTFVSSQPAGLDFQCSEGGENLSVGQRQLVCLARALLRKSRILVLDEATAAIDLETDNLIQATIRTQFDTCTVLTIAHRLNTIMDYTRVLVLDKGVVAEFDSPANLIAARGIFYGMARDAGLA
Procedure, shortened: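 Vesicles from MRP3-transduced HEK293 cells. 7.5 μg in TS buffer with 4 mM ATP and 10 mM MgCl2, substrate [3H]E2-17βG at 15 μM, with antagonists at high concentrations. Incubated at 37°C, filtered and counted. ATP-dependent uptake calculated by AMP subtraction.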

[4] = Cmax in male human subjects; type: ADME, organism-based; settings: in vivo
[5] = Retention time of the compound by LC-MS/MS method; type: physicochemical
Procedure, shortened: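 Reaction mix without radiolabel, AMP condition, with 7.5 μg eYFP vesicles. Supernatant after 16,000–20,000g spin diluted in 50% acetonitrile/0.1% TFA. Gradient of 0.1% TFA water/acetonitrile, 50→90% B over 5 min. Electrospray triple quadrupole. Duplicates, at least three experiments.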

[6] = biological target: T2, ATP-binding cassette sub-family C member 4; test: Noncompetitive inhibition of MRP4-mediated E2-17betaG transport in human MRP4 expressing HEK293 cells by Dixon plot; type: ADME, cell-based
MRP4 (ABCC4) [7] = biological target: T3, MRP4 (ABCC4) (Homo sapiens, UniProt O15439); test: Inhibition of MRP4-mediated E2-17betaG transport in human MRP4 expressing HEK293 cells at 4 uM during 5 mins; type: ADME, cell-based; settings: probe E2-17betaG
T3 sequence (O15439 whole entry): T2 sequence (O15439 whole entry)
Procedure, shortened: (§2)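 MRP4-expressing HEK293 inside-out vesicles (baculovirus transduction). 7.5 μg protein with 4 mM ATP, 10 mM MgCl2 in TS buffer and 0.12 μM [3H]E2-17βG, 5 min at 37°C. Filter-bound radioactivity counted; AMP control subtracted for ATP-dependent uptake. Nominal 10/100 μM antagonist, actual concentrations by LC-MS/MS. Percent of untreated, three independent experiments.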

[8] = biological target: T1, ATP-binding cassette sub-family C member 2; test: Induction of MRP2-mediated E2-17betaG transport in human MRP2 expressing HEK293 cells at 1 to 3 uM during 5 mins; type: ADME, cell-based; settings: hek293, 5 min; procedure, shortened: as §1
[9] = biological target: T2, ATP-binding cassette sub-family C member 4; test: Inhibition of MRP4-mediated E2-17betaG transport in human MRP4 expressing HEK293 cells at 1 to 3 uM during 5 mins; type: ADME, cell-based; settings: hek293, 5 min; procedure, shortened: as §2
[10] = biological target: T4, Multidrug resistance-associated protein 1 (Homo sapiens, UniProt P33527); test: Inhibition of MRP1-mediated E2-17betaG transport in human MRP1 expressing HEK293 cells at 1 to 3 uM during 5 mins; type: ADME, cell-based; settings: hek293, 5 min
T4 sequence (P33527 whole entry): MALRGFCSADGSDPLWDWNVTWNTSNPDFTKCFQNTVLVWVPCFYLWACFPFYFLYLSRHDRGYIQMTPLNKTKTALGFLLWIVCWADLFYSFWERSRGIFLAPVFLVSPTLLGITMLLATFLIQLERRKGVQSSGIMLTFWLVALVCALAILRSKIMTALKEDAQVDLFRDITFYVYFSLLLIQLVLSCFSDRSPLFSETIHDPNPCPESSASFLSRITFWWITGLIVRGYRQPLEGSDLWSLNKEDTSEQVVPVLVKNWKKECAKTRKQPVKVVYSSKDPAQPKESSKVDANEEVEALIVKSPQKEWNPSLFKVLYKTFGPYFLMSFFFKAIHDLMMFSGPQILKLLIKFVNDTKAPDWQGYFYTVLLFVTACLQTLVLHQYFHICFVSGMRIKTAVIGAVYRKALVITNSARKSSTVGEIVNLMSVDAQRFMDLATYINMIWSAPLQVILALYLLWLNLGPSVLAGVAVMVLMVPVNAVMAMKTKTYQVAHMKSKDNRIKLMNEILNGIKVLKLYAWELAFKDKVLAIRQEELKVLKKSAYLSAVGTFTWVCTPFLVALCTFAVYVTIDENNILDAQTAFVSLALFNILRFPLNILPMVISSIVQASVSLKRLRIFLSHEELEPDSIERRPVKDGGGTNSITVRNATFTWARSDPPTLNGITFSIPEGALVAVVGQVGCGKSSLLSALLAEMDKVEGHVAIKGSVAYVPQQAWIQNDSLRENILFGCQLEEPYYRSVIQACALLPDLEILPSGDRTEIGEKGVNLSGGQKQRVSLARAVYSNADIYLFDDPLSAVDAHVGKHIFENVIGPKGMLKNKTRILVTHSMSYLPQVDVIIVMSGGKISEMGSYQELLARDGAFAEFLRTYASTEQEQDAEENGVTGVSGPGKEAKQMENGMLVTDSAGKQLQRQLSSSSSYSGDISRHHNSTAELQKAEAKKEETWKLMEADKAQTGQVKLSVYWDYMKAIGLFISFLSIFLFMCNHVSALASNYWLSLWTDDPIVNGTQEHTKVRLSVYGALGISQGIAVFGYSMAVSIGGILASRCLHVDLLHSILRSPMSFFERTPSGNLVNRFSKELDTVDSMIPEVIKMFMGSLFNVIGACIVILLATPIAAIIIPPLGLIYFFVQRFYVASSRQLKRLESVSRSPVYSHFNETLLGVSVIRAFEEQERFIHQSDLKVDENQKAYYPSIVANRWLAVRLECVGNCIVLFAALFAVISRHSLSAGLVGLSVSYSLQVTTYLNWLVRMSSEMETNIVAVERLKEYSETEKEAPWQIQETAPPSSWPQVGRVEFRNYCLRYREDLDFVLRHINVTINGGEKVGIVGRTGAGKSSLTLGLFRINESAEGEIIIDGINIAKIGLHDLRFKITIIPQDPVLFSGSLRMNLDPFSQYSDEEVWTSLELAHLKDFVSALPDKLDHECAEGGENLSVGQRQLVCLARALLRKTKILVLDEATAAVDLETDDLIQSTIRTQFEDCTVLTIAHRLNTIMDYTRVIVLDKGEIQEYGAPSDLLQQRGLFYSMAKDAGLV
Procedure, shortened: (§3)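 Inside-out membrane vesicles from MRP1-baculovirus-transduced HEK293 cells. 7.5 μg vesicles in TS buffer, 4 mM ATP, 10 mM MgCl2, 0.16 μM [3H]E2-17βG, 5 min at 37°C. Stopped on ice, then rapid filtration and scintillation counting. ATP minus AMP uptake taken as net. Nominal 10 or 100 μM antagonist, actual levels by LC-MS/MS. Expressed as % of untreated. Three independent experiments.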

[11] = biological target: T1, ATP-binding cassette sub-family C member 2; test: Induction of MRP2-mediated E2-17betaG transport in human MRP2 expressing HEK293 cells at 0.7 to 1.3 uM during 5 mins; type: ADME, cell-based; settings: hek293, 5 min; procedure, shortened: as §1
[12] = biological target: T1, ATP-binding cassette sub-family C member 2; test: Induction of MRP2-mediated E2-17betaG transport in human MRP2 expressing HEK293 cells at 7 uM during 5 mins; type: ADME, cell-based; settings: hek293, 5 min
Procedure, shortened: (§4)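 Inside-out membrane vesicles from HEK293 cells transduced with MRP baculovirus (5 mM butyrate at 24 h, harvested day 3). Reaction: 7.5 µg vesicles in TS buffer pH 7.4 with 4 mM ATP, 10 mM MgCl2 and [3H]E2-17βG, 37°C for 5 min. E2-17βG was 0.16 µM (MRP1), 20 µM (MRP2) or 0.12 µM (MRP4). Uptake was read by rapid filtration and scintillation counting. ATP-dependent uptake was taken as ATP minus AMP values, with drug-free uptake set at 100%. Nominal 10 or 100 µM antagonist; actual concentration measured by LC-MS/MS. Three independent experiments.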

Rattus norvegicus = test: Attenuation of CP55940-induced hypotension in iv dosed rat; type: functional
Procedure, shortened: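 Male normotensive anaesthetized Wistar rats; antagonist given i.v. at several doses (n=2 per dose) 10 min before CP55,940 0.1 mg/kg i.v. Hypotension develops within 1 min; lowest blood pressure taken as the hypotensive effect. ED50 is the dose inhibiting the CP55,940 hypotensive effect by 50%, calculated from the linear part of the percentage dose-response curve.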

[13] = biological target: T4, Multidrug resistance-associated protein 1; test: Inhibition of MRP1-mediated E2-17betaG transport in human MRP1 expressing HEK293 cells at 7 uM during 5 mins; type: ADME, cell-based; settings: hek293, 5 min; procedure, shortened: as §4
[14] = biological target: T2, ATP-binding cassette sub-family C member 4; test: Inhibition of MRP4-mediated E2-17betaG transport in human MRP4 expressing HEK293 cells at 7 uM during 5 mins; type: ADME, cell-based; settings: hek293, 5 min; procedure, shortened: as §4
MRP1 (ABCC1) = MRP1 (ABCC1) (Homo sapiens, UniProt P33527); test: Inhibition of MRP1-mediated E2-17betaG transport in human MRP1 expressing HEK293 cells at 12 uM during 5 mins; type: ADME, cell-based; settings: probe E2-17betaG; procedure, shortened: as §3
Sequence of MRP1 (ABCC1) (P33527 whole entry): as above

MRP4 (ABCC4) [15] = biological target: T3, MRP4 (ABCC4); test: Inhibition of MRP4-mediated E2-17betaG transport in human MRP4 expressing HEK293 cells at 12 uM during 5 mins; type: ADME, cell-based; settings: probe E2-17betaG; procedure, shortened: as §2
[16] = biological target: T1, ATP-binding cassette sub-family C member 2; test: Induction of MRP2-mediated E2-17betaG transport in human MRP2 expressing HEK293 cells at 12 uM during 5 mins; type: ADME, cell-based; settings: hek293, 5 min; procedure, shortened: as §1
[17] = biological target: T4, Multidrug resistance-associated protein 1; test: Inhibition of MRP1-mediated E2-17betaG transport in human MRP1 expressing HEK293 cells in presence of 0.16 to 5 uM E2-17betaG

T1 sequence (Q92887 whole entry): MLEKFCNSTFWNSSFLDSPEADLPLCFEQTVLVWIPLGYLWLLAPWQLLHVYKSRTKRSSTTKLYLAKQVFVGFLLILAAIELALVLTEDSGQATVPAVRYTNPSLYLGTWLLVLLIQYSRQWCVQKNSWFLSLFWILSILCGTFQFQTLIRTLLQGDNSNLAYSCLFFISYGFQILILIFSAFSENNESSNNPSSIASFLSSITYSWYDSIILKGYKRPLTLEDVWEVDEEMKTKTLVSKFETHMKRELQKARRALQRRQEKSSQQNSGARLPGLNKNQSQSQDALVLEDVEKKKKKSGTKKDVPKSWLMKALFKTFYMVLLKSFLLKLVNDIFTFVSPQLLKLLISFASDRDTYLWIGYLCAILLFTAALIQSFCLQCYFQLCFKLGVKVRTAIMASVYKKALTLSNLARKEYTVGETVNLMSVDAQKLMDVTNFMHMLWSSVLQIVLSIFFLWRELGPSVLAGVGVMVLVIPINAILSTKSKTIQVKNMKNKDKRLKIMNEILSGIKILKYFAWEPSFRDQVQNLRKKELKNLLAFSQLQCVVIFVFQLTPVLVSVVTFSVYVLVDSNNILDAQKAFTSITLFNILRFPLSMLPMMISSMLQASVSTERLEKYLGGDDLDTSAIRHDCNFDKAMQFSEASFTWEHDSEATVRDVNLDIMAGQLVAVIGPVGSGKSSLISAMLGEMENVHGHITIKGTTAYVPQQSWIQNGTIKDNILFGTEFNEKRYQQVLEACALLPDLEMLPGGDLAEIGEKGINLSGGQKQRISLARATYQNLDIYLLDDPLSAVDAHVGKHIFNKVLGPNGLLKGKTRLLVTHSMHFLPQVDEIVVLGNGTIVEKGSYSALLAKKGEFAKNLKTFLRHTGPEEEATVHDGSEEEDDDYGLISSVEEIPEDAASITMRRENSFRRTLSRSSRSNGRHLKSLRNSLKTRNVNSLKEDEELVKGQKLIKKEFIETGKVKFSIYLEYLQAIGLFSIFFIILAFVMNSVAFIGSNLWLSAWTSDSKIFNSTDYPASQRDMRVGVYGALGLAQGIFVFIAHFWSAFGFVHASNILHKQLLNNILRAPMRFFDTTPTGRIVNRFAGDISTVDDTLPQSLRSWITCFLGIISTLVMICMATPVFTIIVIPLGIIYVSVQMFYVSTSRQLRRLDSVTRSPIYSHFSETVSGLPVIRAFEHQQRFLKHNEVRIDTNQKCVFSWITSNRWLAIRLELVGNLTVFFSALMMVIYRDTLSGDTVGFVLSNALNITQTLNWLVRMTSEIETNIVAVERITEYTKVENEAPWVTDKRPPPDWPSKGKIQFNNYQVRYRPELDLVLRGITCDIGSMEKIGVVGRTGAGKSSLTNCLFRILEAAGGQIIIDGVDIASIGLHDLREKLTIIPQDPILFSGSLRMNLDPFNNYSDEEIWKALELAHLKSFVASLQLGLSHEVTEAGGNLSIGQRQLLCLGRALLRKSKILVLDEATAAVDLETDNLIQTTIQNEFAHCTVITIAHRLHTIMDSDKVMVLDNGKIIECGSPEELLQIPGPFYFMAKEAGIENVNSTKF

| SMILES | inhibition (INH) [2] | inhibition (INH) [3] | Retention_time [5] | Ki [6] | Activity [12] | inhibition (INH) [13] | inhibition (INH) [14] | other results |
| --- | --- | --- | --- | --- | --- | --- | --- | --- |
| Cc1c(C(=O)NN2CCCCC2)nn(-c2ccc(Cl)cc2Cl)c1-c1ccc(Cl)cc1 [RIMONABANT] | Active | Active | 3.2 min | 4 µM |  |  |  | Activity [1]: 513%; Cmax [4]: 400 nM; inhibition at 5 min, 4 µM (MRP4 (ABCC4) [7]): -58% |
| C/N=C(\NS(=O)(=O)N1CCSCC1)N1CC(c2ccccc2)C(c2ccc(Cl)cc2)=N1 (centres undefined) |  |  | 4 min |  |  |  |  | Activity [8]: 349%; inhibition (INH) [9]: Not Active; inhibition (INH) [10]: Not Active; Activity [11]: 256% |
| CCN(CC)S(=O)(=O)NC(=NC)N1CC(c2ccccc2)C(c2ccc(Cl)cc2)=N1 (centres undefined) |  |  | 4.2 min |  | 543% | Not Active | Active | ED50 (Rattus norvegicus): 0.2 mg/kg |
| CCN(C)S(=O)(=O)NC(=NC)N1CC(c2ccccc2)C(c2ccc(Cl)cc2)=N1 (centres undefined) | Active | Active | 3.8 min | 7 µM |  |  |  | inhibition at 5 min, 12 µM (MRP1 (ABCC1)): -34%; inhibition at 5 min, 12 µM (MRP4 (ABCC4) [15]): -72%; Activity [16]: 543%; inhibition (INH) [17]: Active |
| C/N=C(\NS(=O)(=O)N(C)C(C)C)N1CC(c2ccccc2)C(c2ccc(Cl)cc2)=N1 (centres undefined) |  |  | 4.2 min |  | 543% | Active | Active |  |

Reference: ChEMBL document CHEMBL3526013, “Cannabinoid type 1 receptor antagonists modulate transport activity of multidrug resistance-associated proteins MRP1, MRP2, MRP3, and MRP4” (Drug Metab Dispos, 2011)
